# Measurements from publication PMC9303630 (Journal of Clinical Pharmacology, 2021).
# “Also recorded” adds a separate entry of the source. Marks after values point to notes of the source that are not given here.
# What was measured:
# [1] = cited from earlier work
# [2] = 100-mg dose of ipatasertib coadministered with itraconazole; cited from earlier work
# [3] = not assessed in this study; cited from earlier work
# [4] = cited from earlier work; remark: listed apart in the source
# [5] = radiolabeled ipatasertib; ref data on file; cited from earlier work
# [6] = Phase 1 open-label single-dose hepatic impairment PK study of ipatasertib; assay type: in vivo, human; details: for tlast: 100 mg ipatasertib single oral, median (min-max); for AUC0‐∞, Test/Reference geometric mean ratio / Cmax, Test/Reference geometric mean ratio: (90%CI) where printed
# Method in brief: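 Open-label, parallel-group design: subjects with mild, moderate or severe hepatic impairment (Child-Pugh or NCI-ODWG) vs matched normal-function controls. Single oral 100 mg dose with 240 mL water after ≥8 h fast, then fasting ≥4 h. Plasma was sampled predose to day 15 for parent and M1, assayed with stable-labeled internal standards. Log-transformed AUC0‐∞ and Cmax were compared test vs reference with back-transformed geometric mean ratios and 90% CIs.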
# [7] = Safety and tolerability in the hepatic impairment study; assay type: in vivo, human
# P‐glycoprotein (P‐gp) = details: cited from earlier work
# [8] = once daily; combination setting; patients with solid tumors; cited from earlier work
# CYP3A4 = details: cited from earlier work
# [9] = Mild vs normal, Child-Pugh, listed as ipatasertib
# [10] = Mild vs normal, NCI-ODWG, listed as ipatasertib
# [11] = Moderate vs normal, Child-Pugh, listed as ipatasertib
# [12] = Moderate vs normal, NCI-ODWG, listed as ipatasertib
# [13] = Severe vs normal, Child-Pugh, listed as ipatasertib
# [14] = Severe vs normal, NCI-ODWG, listed as ipatasertib
# [15] = moderate or severe hepatic impairment, either method of classification
compound,measurement,setting,value
CC1(C)CCC(CN2CCN(c3ccc(C(=O)NS(=O)(=O)c4ccc(NCC5CCOCC5)c([N+](=O)[O-])c4)c(Oc4cnc5[nH]ccc5c4)c3)CC2)=C(c2ccc(Cl)cc2)C1 [venetoclax],exposure in subjects with normal and mildly impaired hepatic function,[1],comparable exposure
COc1cc2ncnc(Nc3ccc(F)c(Cl)c3)c2cc1NC(=O)/C=C/CN1CCCCC1 [dacomitinib],exposure in subjects with normal and mildly impaired hepatic function,[1],comparable exposure
CC(C)NC[C@@H](C(=O)N1CCN(c2ncnc3c2[C@H](C)C[C@H]3O)CC1)c1ccc(Cl)cc1 [Ipatasertib],increase of ipatasertib exposures with itraconazole,[2],≈ 5 fold
same,overall mean percentage unbound in human plasma,[3],63.6%
same,median half‐life (t1/2),[4]; 400-mg dose in patients,≈ 45 hours
same,dose proportionality,"[4]; single dose, doses of 100 to 800 mg, dose escalation study",close to dose proportionality
same,parent drug eliminated in urine,[5],≈ 8%
same,total administered dose eliminated in urine,[5],≈ 19%
same,tlast,"[6]; Child-Pugh, Healthy (N = 13)",120.0 (72.0‐120.4) h
same,tlast,"[6]; Child-Pugh, Mild (N = 8)",120.0 (48.0‐168.0) h
same,tlast,"[6]; Child-Pugh, Moderate (N = 8)",216.0 (146.5‐334.5) ^b h
same,tlast,"[6]; Child-Pugh, Severe (N = 7)",192.2 (167.7‐336.0) ^c h
same,tlast,"[6]; NCI-ODWG, Healthy (N = 21)",120.0 (48.0‐240.0) h
same,tlast,"[6]; NCI-ODWG, Mild (N = 5)",144.1 (96.0‐168.0)^c h
same,tlast,"[6]; NCI-ODWG, Moderate (N = 5)",240.8 (168.0‐334.5)^c h
same,tlast,"[6]; NCI-ODWG, Severe (N = 5)",216.4 (167.7‐336.0) h
same,systemic exposure compared to normal hepatic function,[6]; Child-Pugh mild hepatic impairment,comparable; also recorded: no appreciable difference
same,apparent plasma clearance lower than normal hepatic function,[6]; Child-Pugh moderate,≈ 2.5 fold
same,apparent volume of distribution lower than normal hepatic function,[6]; Child-Pugh moderate,~1.6 fold
same,mean elimination t1/2 longer than normal hepatic function,[6]; Child-Pugh moderate,≈ 1.7 fold
same,increase in systemic exposure (AUC0‐∞) compared to normal hepatic function,[6]; Child-Pugh moderate hepatic impairment,≈ 2 fold
same,apparent plasma clearance lower than normal hepatic function,[6]; Child-Pugh severe,≈ 2.9 fold
same,apparent volume of distribution lower than normal hepatic function,[6]; Child-Pugh severe,~2.1 fold
same,mean elimination t1/2 longer than normal hepatic function,[6]; Child-Pugh severe,~1.5 fold
same,increase in systemic exposure (AUC0‐∞) compared to normal hepatic function,[6]; Child-Pugh severe hepatic impairment,~3 fold
same,"AUC0‐∞, Test/Reference geometric mean ratio","[6]; Mild vs normal, Child-Pugh",89.5%
same,"Cmax, Test/Reference geometric mean ratio","[6]; Mild vs normal, Child-Pugh",98.6%
same,"AUC0‐∞, Test/Reference geometric mean ratio",[6]; [9],89.5 (65.1‐123.2) %
same,"Cmax, Test/Reference geometric mean ratio",[6]; [9],98.6 (52.8‐184.0) %
same,"AUC0‐∞, Test/Reference geometric mean ratio","[6]; Mild vs normal, NCI-ODWG",153.6%
same,"Cmax, Test/Reference geometric mean ratio","[6]; Mild vs normal, NCI-ODWG",101.1%
same,"AUC0‐∞, Test/Reference geometric mean ratio",[6]; [10],153.6 (87.7‐269.2) %
same,"Cmax, Test/Reference geometric mean ratio",[6]; [10],101.1 (35.9‐284.8) %
same,"AUC0‐∞, Test/Reference geometric mean ratio","[6]; Moderate vs normal, Child-Pugh",261.5%
same,"Cmax, Test/Reference geometric mean ratio","[6]; Moderate vs normal, Child-Pugh",184.1%
same,"AUC0‐∞, Test/Reference geometric mean ratio",[6]; [11],261.5 (191.2‐357.5) %
same,"Cmax, Test/Reference geometric mean ratio",[6]; [11],184.1 (112.2‐302.0) %
same,"AUC0‐∞, Test/Reference geometric mean ratio","[6]; Moderate vs normal, NCI-ODWG",339.1%
same,"Cmax, Test/Reference geometric mean ratio","[6]; Moderate vs normal, NCI-ODWG",198.1%
same,"AUC0‐∞, Test/Reference geometric mean ratio",[6]; [12],339.1 (241.7‐475.6) %
same,"Cmax, Test/Reference geometric mean ratio",[6]; [12],198.1 (109.5‐358.4) %
same,AUC0‐∞ higher than normal hepatic function,[6]; NCI-ODWG mild,≈ 1.5 fold
same,Cmax compared to normal hepatic function,[6]; NCI-ODWG mild,similar
same,"AUC0‐∞, Test/Reference geometric mean ratio","[6]; Severe vs normal, Child-Pugh",298.1%
same,"Cmax, Test/Reference geometric mean ratio","[6]; Severe vs normal, Child-Pugh",163.8%
same,"AUC0‐∞, Test/Reference geometric mean ratio",[6]; [13],298.1 (228.4‐389.0) %
same,"Cmax, Test/Reference geometric mean ratio",[6]; [13],163.8 (86.4‐310.3) %
same,"AUC0‐∞, Test/Reference geometric mean ratio","[6]; Severe vs normal, NCI-ODWG",267.0%
same,"Cmax, Test/Reference geometric mean ratio","[6]; Severe vs normal, NCI-ODWG",155.2%
same,"AUC0‐∞, Test/Reference geometric mean ratio",[6]; [14],267.0 (195.6‐364.3) %
same,"Cmax, Test/Reference geometric mean ratio",[6]; [14],155.2 (70.7‐340.9) %
same,Tmax,"[6]; human, plasma, po, 100 mg, median tmax, across all the groups, single oral 100-mg dose, Child-Pugh",30 to 60 min
same,AUC0‐∞ increase compared to normal hepatic function,[6]; [15],~3 fold
same,Cmax increase compared to normal hepatic function,[6]; [15],≈ 2 fold
same,total AEs reported,[7]; all 36 subjects,12 AEs
same,discontinuation due to AEs,[7]; in vivo,no subjects were discontinued
same,AEs reported,[7]; mild hepatic impairment,3 AEs
same,subjects with AEs,[7]; mild hepatic impairment,2 subjects
same,AEs reported,[7]; moderate hepatic impairment,3 AEs
same,subjects with AEs,[7]; moderate hepatic impairment,3 subjects
same,AEs reported,[7]; normal hepatic function,1 AE
same,subjects with AEs,[7]; normal hepatic function,1 subject
same,AE of orthostatic hypotension assessed as severe (grade 3),[7]; one subject with moderate hepatic impairment,1 AE
same,AEs reported,[7]; severe hepatic impairment,5 AEs
same,subjects with AEs,[7]; severe hepatic impairment,3 subjects
same,overall safety and tolerability,"[7]; single oral dose of 100 mg, normal hepatic function and hepatic impairment",generally safe and well tolerated
same,substrate of P‐glycoprotein (P‐gp),P‐glycoprotein (P‐gp),substrate
same,maximum tolerated dose,[8],400 mg
same,substrate of CYP3A4,CYP3A4,sensitive substrate
CCN(CC)CCNC(=O)c1c(C)[nH]c(/C=C2\C(=O)Nc3ccc(F)cc32)c1C [sunitinib],exposure in subjects with normal and mildly impaired hepatic function,[1],comparable exposure
O=C(c1ccc(F)c(F)c1Nc1ccc(I)cc1F)N1CC(O)([C@@H]2CCCCN2)C1 [cobimetinib],exposure in subjects with normal and mildly impaired hepatic function,[1],comparable exposure
